ChEMBL document CHEMBL4406856, “Structure based design, synthesis and in vitro antitumour activity of tiazofurin stereoisomers with nitrogen functions at the C-2' or C-3' positions” (Eur J Med Chem, 2019)
Calls of active or inactive are those of the source. The rule behind the calls is not given here.

Columns and labels:
K562 [1] = test: Induction of apoptosis in human K562 cells incubated for 24 hrs by annexin V FITC and propidium iodide staining based flow cytometry relative to control; type: functional; parameters: concentration or dose not given beside the values
K562 [2] = test: Antiproliferative activity against human K562 cells assessed as reduction in cell growth incubated for 72 hrs by MTT assay; type: functional, cell-based; settings: K562, 72 h
Summary of the method: (§1)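 Colorimetric MTT assay on human tumour lines K562 (chronic myeloid leukemia), HL-60 (promyelocytic leukemia), Jurkat (T cell leukemia), Raji (Burkitt's lymphoma), HT-29 (colorectal adenocarcinoma), HeLa (cervix adenocarcinoma) and normal lung fibroblast MRC-5; cells exposed to compounds for 72 h.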

HL-60 = test: Antiproliferative activity against human HL60 cells assessed as reduction in cell growth incubated for 72 hrs by MTT assay; type: functional, cell-based; settings: HL-60, 72 h
Summary of the method: as §1, with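 “h. IC50 taken as concentration giving 50% growth inhibition versus untreated control.” for “h.”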

Jurkat [3] = test: Antiproliferative activity against human Jurkat cells assessed as reduction in cell growth incubated for 72 hrs by MTT assay; type: functional, cell-based
Summary of the method: as §1, with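 “h. IC50 taken as concentration giving 50% growth inhibition versus untreated control.” for “h.”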

Raji [4] = test: Antiproliferative activity against human Raji cells assessed as reduction in cell growth incubated for 72 hrs by MTT assay; type: functional, cell-based; summary of the method: as §1
HT-29 = test: Antiproliferative activity against human HT-29 cells assessed as reduction in cell growth incubated for 72 hrs by MTT assay; type: functional, cell-based; settings: HT-29, 72 h
Summary of the method: as §1, with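 “h. IC50 taken as concentration giving 50% growth inhibition versus untreated control.” for “h.”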

HeLa = test: Antiproliferative activity against human HeLa cells assessed as reduction in cell growth incubated for 72 hrs by MTT assay; type: functional, cell-based
Summary of the method: as §1, with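 “h. IC50 taken as concentration giving 50% growth inhibition versus untreated control.” for “h.”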

MRC5 = test: Cytotoxicity against human MRC5 cells assessed as reduction in cell viability incubated for 72 hrs by MTT assay; type: cell-based; settings: MRC5, 72 h; summary of the method: as §1
K562 [5] = test: Potency index, ratio of tiazofurin IC50 to compound IC50 for cytotoxicity against human K562 cells incubated for 72 hrs by MTT assay; type: functional
K562 [6] = test: Potency index, ratio of doxorubicin IC50 to compound IC50 for cytotoxicity against human K562 cells incubated for 72 hrs by MTT assay; type: functional
K562 [7] = test: Cell cycle arrest in human K562 cells assessed as accumulation in G2/M phase incubated for 72 hrs by propidium iodide staining based flow cytometry (reference value: 15.45%); type: functional
Summary of the method: (§2)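 Exponentially growing K562 cells treated for 24 or 72 h, untreated cells as control; cells stained with propidium iodide and DNA content read by flow cytometry. Phase distribution (subG1, G0/G1, S, G2/M) taken from one-parameter histograms, subG1 scored as hypodiploid, apoptotic cells.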

K562 [8] = test: Cell cycle arrest in human K562 cells assessed as accumulation in S phase incubated for 72 hrs by propidium iodide staining based flow cytometry (reference value: 36.05%); type: functional; summary of the method: as §2
K562 [9] = test: Cell cycle arrest in human K562 cells assessed as accumulation in G0/G1 phase incubated for 72 hrs by propidium iodide staining based flow cytometry (reference value: 45.43%); type: functional; summary of the method: as §2
K562 [10] = test: Cell cycle arrest in human K562 cells assessed as accumulation in SubG1 phase incubated for 72 hrs by propidium iodide staining based flow cytometry (reference value: 3.07%); type: functional; summary of the method: as §2
K562 [11] = test: Induction of apoptosis in human K562 cells incubated for 72 hrs by annexin V FITC and propidium iodide staining based flow cytometry relative to control; type: functional; parameters: concentration or dose not given beside the values
Summary of the method: (§3)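 K562 cells treated for 72 h, stained with Annexin V-FITC/propidium iodide and analysed by flow cytometry. Apoptotic, necrotic and live fractions scored as percent of gated cells; specific apoptosis and specific necrosis calculated from these counts.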

K562 [12] = test: Induction of necrosis in human K562 cells incubated for 72 hrs by annexin V FITC and propidium iodide staining based flow cytometry relative to control; type: functional; parameters: concentration or dose not given beside the values; summary of the method: as §3
K562 [13] = test: Induction of apoptosis in human K562 cells assessed as Bcl2 level incubated for 72 hrs by Western blot analysis (reference value: 100%); type: functional
Summary of the method: (§4)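 K562 cells treated for 72 h; Bcl-2, BAX, caspase 3 precursor (32 kDa), caspase 3 active subunit (18 kDa) and PARP (112 and 85 kDa) measured by Western blot and expressed as % of untreated control.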

K562 [14] = test: Induction of apoptosis in human K562 cells assessed as Bax level incubated for 72 hrs by Western blot analysis (reference value: 100%); type: functional; summary of the method: as §4
K562 [15] = test: Induction of apoptosis in human K562 cells assessed as 32 kDa Caspase 3 precursor level incubated for 72 hrs by Western blot analysis (reference value: 100%); type: functional; summary of the method: as §4
K562 [16] = test: Induction of apoptosis in human K562 cells assessed as 18 kDa Caspase 3 active subunit level incubated for 72 hrs by Western blot analysis (reference value: 100%); type: functional; summary of the method: as §4
K562 [17] = test: Induction of apoptosis in human K562 cells assessed as 112 kDa PARP level incubated for 72 hrs by Western blot analysis (reference value: 100%); type: functional; summary of the method: as §4
K562 [18] = test: Induction of apoptosis in human K562 cells assessed as 85 kDa PARP level incubated for 72 hrs by Western blot analysis (reference value: 100%); type: functional; summary of the method: as §4
K562 [19] = test: Induction of necrosis in human K562 cells incubated for 24 hrs by annexin V FITC and propidium iodide staining based flow cytometry relative to control; type: functional; parameters: concentration or dose not given beside the values
K562 [20] = test: Cell cycle arrest in human K562 cells assessed as accumulation in G2/M phase incubated for 24 hrs by propidium iodide staining based flow cytometry (reference value: 14.29%); type: functional; summary of the method: as §2
[21] = Ratio of compound IC50 to tiazofurin IC50 for cytotoxicity against human MRC5 cells incubated for 72 hrs by MTT assay; type: cell-based; settings: read-out: Ratio IC50
K562 [22] = test: Cell cycle arrest in human K562 cells assessed as accumulation in S phase incubated for 24 hrs by propidium iodide staining based flow cytometry (reference value: 48.38%); type: functional; summary of the method: as §2
K562 [23] = test: Cell cycle arrest in human K562 cells assessed as accumulation in G0/G1 phase incubated for 24 hrs by propidium iodide staining based flow cytometry (reference value: 36.28%); type: functional; summary of the method: as §2
K562 [24] = test: Cell cycle arrest in human K562 cells assessed as accumulation in sub-G1 phase incubated for 24 hrs by propidium iodide staining based flow cytometry (reference value: 1.05%); type: functional; summary of the method: as §2
K562 [25] = test: Cell cycle arrest in human K562 cells assessed as decrease in cell accumulation at G2/M phase incubated for 72 hrs by propidium iodide staining based flow cytometry relative to tiazofurin; type: functional; summary of the method: as §2
K562 [26] = test: Induction of apoptosis in human K562 cells incubated for 72 hrs by annexin V FITC and propidium iodide staining based flow cytometry relative to tiazofurin; type: functional; summary of the method: as §3
Jurkat [27] = test: Potency index, ratio of tiazofurin IC50 to compound IC50 for cytotoxicity against human Jurkat cells incubated for 72 hrs by MTT assay; type: functional
Jurkat [28] = test: Potency index, ratio of doxorubicin IC50 to compound IC50 for cytotoxicity against human Jurkat cells incubated for 72 hrs by MTT assay; type: functional
K562 [29] = test: Induction of apoptosis in human K562 cells assessed as reduction in cell membrane integrity at cytotoxic IC50 incubated for 72 hrs by acridine orange and ethidium bromide double staining based fluorescence microscopy; type: functional
K562 [30] = test: Genotoxicity in human K562 cells assessed as increase in DNA damage at cytotoxic IC50 incubated for 72 hrs by comet assay; type: toxicity, cell-based; settings: k562, 72 h
Summary of the method: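 Modified alkaline comet assay: cells set in agarose on slides, electrophoresed horizontally, stained with ethidium bromide and imaged by fluorescence microscopy. 50 comets scored per sample; mean tail moment used as the DNA-damage measure.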

Raji [31] = test: Potency index, ratio of tiazofurin IC50 to compound IC50 for cytotoxicity against human Raji cells incubated for 72 hrs by MTT assay; type: functional
Raji [32] = test: Potency index, ratio of doxorubicin IC50 to compound IC50 for cytotoxicity against human Raji cells incubated for 72 hrs by MTT assay; type: functional

SMILES | Activity (K562 [1]) [%] | IC50 (K562 [2]) [µM] | IC50 (HL-60) [µM] | IC50 (Jurkat [3]) [µM] | IC50 (Raji [4]) [µM] | IC50 (HT-29) [µM] | IC50 (HeLa) [µM] | IC50 (MRC5) [µM] | Activity (K562 [7]) [%] | Activity (K562 [8]) [%] | Activity (K562 [9]) [%] | Activity (K562 [10]) [%] | Activity (K562 [11]) [%] | Activity (K562 [12]) [%] | Activity (K562 [13]) [%] | Activity (K562 [14]) [%] | Activity (K562 [15]) [%] | Activity (K562 [16]) [%] | Activity (K562 [17]) [%] | Activity (K562 [18]) [%] | further results
CC(=O)N[C@H]1[C@H](O)[C@@H](CO)O[C@H]1c1nc(C(N)=O)cs1 | 10.64 | 0.0061 | 12.9 | > 100 | 2.56 | > 100 | > 100 | 3.21 | 11.66 | 36.13 | 38.86 | 13.36 | 22.85 | 7.29 | 149.59 | 141.43 | 777.09 | 59.32 | 477.15 | 534.18 | Ratio IC50 (K562 [5]): 309; Ratio IC50 (K562 [6]): 40; Activity (K562 [19]): 1.23%; Activity (K562 [20]): 17.67%; selectivity ratio at 72 h [21]: 9; Activity (K562 [22]): 46.93%; Activity (K562 [23]): 33.62%; Activity (K562 [24]): 2.11%; fold change (FC) (K562 [25]): 2 - 2.4; fold change (FC) (K562 [26]): 2
CC(=O)N[C@@H]1[C@@H](O)[C@H](c2nc(C(N)=O)cs2)O[C@@H]1CO | 27.17 | 0.34 | 3.77 | 0.0072 | 0.0039 | 0.26 | > 100 | 42.4 | 13.22 | 41.58 | 43.3 | 1.9 | 10.14 | 14.11 | 274.16 | 126.68 | 432.96 | 87.05 | 336.99 | 364.31 | Ratio IC50 (Jurkat [27]): 5; Ratio IC50 (Jurkat [28]): 4; Activity (K562 [29]): Active; Activity (K562 [30]): Toxic; Activity (K562 [19]): 8.55%; Ratio IC50 (Raji [31]): 1353 - 1354; Ratio IC50 (Raji [32]): 764; Activity (K562 [20]): 4.47%; Activity (K562 [22]): 49.42%; Activity (K562 [23]): 36.27%; Activity (K562 [24]): 9.84%; fold change (FC) (K562 [25]): 2 - 2.4
[N-]=[N+]=N[C@H]1[C@H](O)[C@@H](CO)O[C@H]1c1nc(C(N)=O)cs1 | 12.47 | 6.28 | 7.55 | > 100 | 40.5 | 2.48 | 29.9 | > 100 | 13.6 | 35.15 | 37.65 | 13.59 | 12.86 | 6.24 | 35.23 | 186.25 | 3222.35 | 156.25 | 355.91 | 169.74 | Activity (K562 [19]): 1.26%; Activity (K562 [20]): 20.75%; Activity (K562 [22]): 47.46%; Activity (K562 [23]): 29.73%; Activity (K562 [24]): 2.32%; fold change (FC) (K562 [25]): 2 - 2.4
COc1cccc2c1C(=O)c1c(O)c3c(c(O)c1C2=O)C[C@@](O)(C(=O)CO)C[C@@H]3O[C@H]1C[C@H](N)[C@H](O)[C@H](C)O1 [DOXORUBICIN] | – | – | – | – | – | 0.15 | – | – | – | – | – | – | – | – | – | – | – | – | – | – | –
